Results pooled from the literature.
Compare with care: the assays were run in different laboratories.

C=CC(=O)N1CC2CC(n3nc(-c4ccc(C(=O)Nc5ccccn5)cc4)c4c(N)ncnc43)CC2C1 (stereo not shown)
AUC(0-t) (SCID mouse, plasma; oral, 1 mg/kg): 175 ng·h/mL

Fc1ccc(-c2nc3c(N4CCC(CN5CCOCC5)CC4)nccc3[nH]2)cc1F
AUC(0-t) (BALB/c mouse, blood; oral, 20 mg/kg): 34.6 µM·h

CC[C@H](C)[C@@H]1NC(=O)[C@@](C)(NC(=O)[C@H](CCCNC(=N)N)NC(=O)[C@H](CC(C)C)NC(=O)[C@@H](NC(=O)[C@H](CCC(N)=O)NC(=O)[C@H](CC(C)C)NC(C)=O)[C@@H](C)O)CCCC=CCCC[C@@](C)(C(=O)N[C@@H](CC(C)C)C(=O)N[C@@H](Cc2ccc3ccccc3c2)C(N)=O)NC(=O)[C@H](CCCNC(=N)N)NC(=O)[C@H](CCC(N)=O)NC1=O
AUC(0-t) (male BALB/c mouse, plasma; intraperitoneal, 5 mg/kg): 102000 ng·h/mL

CNCCN(C)c1cc(C#N)cc(CCc2cc(C)cc(N)n2)c1
AUC(0-t) (male BALB/c mouse, plasma; intravenous, 2 mg/kg): 180 ng·h/mL

CS(=O)(=O)CCNCc1ccc(-c2ccc3ncnc(Nc4ccc(OCc5cccc(F)c5)c(Cl)c4)c3c2)o1
AUC(0-t) (nude mouse, plasma; oral, 50 mg/kg, single dose): 34100 ng·h/mL

COc1ccc2nc(-c3ccccn3)c(N(C)c3ccc(F)cc3)n2c1
AUC(0-t) (male CD-1 mouse, plasma; oral, 50 mg/kg, fasted): 953 ng·h/mL

Cc1c(C(=O)NN2CCCCC2)nn(-c2ccc(Cl)cc2Cl)c1-c1ccc(Cl)cc1
AUC(0-t) (mouse, plasma; oral, 20 µmol/kg, single dose): 9 µM·h

O=S(=O)(c1ccc(-c2ccc3nccc(Nc4ccncn4)c3c2)cc1)N1CCOCC1
AUC(0-t) (female BALB/c mouse, brain; intraperitoneal, 10 mg/kg): 120 ng·h/mL

CCc1cc(C(=O)NC)c2nccc(N3CCc4c(cc(Cn5ccnc5)cc4-c4cn(C)nc4C(F)(F)F)C3=O)c2c1
AUC(0-t) (male CD-1 mouse, plasma; oral, 50 mg/kg): 122000 ng·h/mL

CC(C)(C)c1cc(NC(=O)Nc2ccc(Oc3ccnc4[nH]c(=O)cnc34)cc2F)n(-c2ccccc2)n1
AUC(0-t) (BALB/c mouse, plasma; intravenous, 2 mg/kg): 154 µM·h

Cc1nc(-c2cnc(NC(C)C)n(C)c2=O)ccc1Oc1ccnc(-c2cnn(C)c2)c1
AUC(0-t) (female mouse, plasma; oral, 30 mg/kg, single dose): 179000 ng·h/mL

COc1cc(OC)c2nccc(N3CCc4c(cc(Cn5ccnc5)cc4-c4cn(C)nc4C(F)(F)F)C3=O)c2c1
AUC(0-t) (male CD-1 mouse, plasma; intravenous, 3 mg/kg): 803 ng·h/mL

Cn1ccnc1N1CCN(CC2CCN(c3nccc4[nH]c(-c5cc(F)cc(F)c5)nc34)CC2)CC1
AUC(0-t) (BALB/c mouse, blood; oral, 20 mg/kg): 19 µM·h

CCc1cc(OC)c2nccc(N3CCc4c(cc(Cn5ccnc5)cc4-c4cn(C)nc4C(F)(F)F)C3=O)c2c1
AUC(0-t) (male CD-1 mouse, plasma; oral, 150 mg/kg): 224000 ng·h/mL

CCOC(=O)c1sc(Nc2ncccn2)nc1-c1ccccn1
AUC(0-t) (male CD-1 mouse, plasma; intravenous, 2 mg/kg): 448 ng·h/mL

COc1nc(-c2cc(C)c(N[C@@H](C)c3cc(F)cc(F)c3)nn2)ccc1-n1cnc(C)c1
AUC(0-t) (male CD-1 mouse, plasma; intravenous, 1 mg/kg, single dose): 1940 ng·h/mL

Cc1ccc(NC(=O)c2ccc(CN3CCN(C)CC3)cc2)cc1Nc1nccc(-c2cncc(-c3oncc3C)c2)n1
AUC(0-t) (male C57BL/6 mouse, plasma; oral, 100 mg/kg/day): 37800 ng·h/mL

CN1CCC(N2CCN(c3nccc4[nH]c(-c5ccc(F)c(F)c5)nc34)CC2)CC1
AUC(0-t) (mouse, blood; intravenous, 2 mg/kg): 6.77 µM·h

COc1nc(-c2cc(C)c(N[C@@H](C)c3c(F)cc(F)cc3F)nn2)ccc1-n1cnc(C)c1
AUC(0-t) (male CD-1 mouse, plasma; intravenous, 1 mg/kg, single dose): 2500 ng·h/mL
